Laboratory results from ChEMBL document CHEMBL1158358, “Synthesis, antimicrobial and cytotoxic activities of some 5-arylidene-4-thioxo-thiazolidine-2-ones” (Eur J Med Chem, 2009).
Values after ≈ are worked out from the molar mass of the structure shown.

Columns and labels:
Type in all cases: functional
Candida albicans [1] = assay: Antimicrobial activity against Candida albicans UFPEDA 1007 after 48 hrs by twofold serial dilution technique; details: UFPEDA 1007, 48 h
Outline: (§1)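 MIC was determined by twofold serial dilution. Bacteria were tested in plates at 10⁵ CFU/plate and read after 20 h. C. albicans was tested in tubes at 10³ CFU/tube and read after 48 h. All incubations were at 35 °C. Medium plus DMSO served as the negative control.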

[2] = system: Mycolicibacterium smegmatis; assay: Antimicrobial activity against Mycobacterium smegmatis UFPEDA 71 at 300 ug/disk after 24 hrs by disk diffusion method; details: UFPEDA 71, 24 h, read-out: IZ
Outline: (§2)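 Preliminary screen by disk diffusion. Paper disks (6 mm) holding 300 µg of compound were placed on agar plates inoculated with a standardized microbial suspension. DMSO-only disks served as negative controls. A mean inhibition zone below 7 mm was scored as no sensitivity. Values are means, n = 3.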

NCI-H292 [3] = assay: Cytotoxicity against human NCI-H292 cells at 5 ug/mL after 72 hrs by MTT assay; details: NCI-H292, 72 h, read-out: GI
Outline: (§3)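 MTT antiproliferative assay. Cells were diluted to 10⁵ cells/mL in 96-well plates and preincubated for 24 h at 37 °C in humid 5% CO₂. Compounds or vincristine (reference) were then added. Formazan was dissolved and OD read at 540 nm, compared with medium-only control cells. Run in triplicate.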

HEp-2 [4] = assay: Cytotoxicity against human Hep2 cells at 2.5 ug/mL after 72 hrs by MTT assay; details: HEp-2, 72 h, read-out: GI; outline: as §3
Staphylococcus aureus [5] = assay: Antimicrobial activity against multidrug-resistant Staphylococcus aureus H.C. 21141 isolate after 20 hrs by twofold serial dilution technique; details: H.C. 21141, 20 h
Outline: (§4)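 Twofold serial dilution MIC in agar plates against Gram-positive strains and multidrug-resistant clinical isolates. Inoculum applied was 10⁵ CFU/plate. Plates with culture medium plus DMSO served as negative control. MIC was read after incubation at 35 °C for 20 h.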

NCI-H292 [6] = assay: Cytotoxicity against human NCI-H292 cells at 1.25 ug/mL after 72 hrs by MTT assay; details: NCI-H292, 72 h, read-out: GI; outline: as §3
NCI-H292 [7] = assay: Cytotoxicity against human NCI-H292 cells at 10 ug/mL after 72 hrs by MTT assay; details: NCI-H292, 72 h, read-out: GI; outline: as §3
Staphylococcus aureus [8] = assay: Antimicrobial activity against Staphylococcus aureus UFPEDA 01 after 20 hrs by twofold serial dilution technique; details: UFPEDA 01, 20 h; outline: as §4
HEp-2 [9] = assay: Cytotoxicity against human Hep2 cells at 5 ug/mL after 72 hrs by MTT assay; details: HEp-2, 72 h, read-out: GI; outline: as §3
Micrococcus luteus [10] = assay: Antimicrobial activity against Micrococcus luteus UFPEDA 06 after 20 hrs by twofold serial dilution technique; details: UFPEDA 06, 20 h; outline: as §1
Staphylococcus aureus [11] = assay: Antimicrobial activity against multidrug-resistant Staphylococcus aureus H.C. 20794 isolate after 20 hrs by twofold serial dilution technique; details: H.C. 20794, 20 h; outline: as §4
NCI-H292 [12] = assay: Cytotoxicity against human NCI-H292 cells at 2.5 ug/mL after 72 hrs by MTT assay; details: NCI-H292, 72 h, read-out: GI; outline: as §3
Staphylococcus [13] = assay: Antimicrobial activity against coagulase-negative Staphylococcus H.A.M. 278 isolate after 20 hrs by twofold serial dilution technique; details: H.A.M. 278, 20 h; outline: as §1
Bacillus subtilis [14] = assay: Antimicrobial activity against Bacillus subtilis UFPEDA 16 at 300 ug/disk after 24 hrs by disk diffusion method; details: UFPEDA 16, 24 h, read-out: IZ; outline: as §2
Staphylococcus aureus [15] = assay: Antimicrobial activity against Staphylococcus aureus UFPEDA 01 at 300 ug/disk after 24 hrs by disk diffusion method; details: UFPEDA 01, 24 h, read-out: IZ; outline: as §2
Staphylococcus aureus [16] = assay: Antimicrobial activity against multidrug-resistant Staphylococcus aureus H.C. 20981 isolate after 20 hrs by twofold serial dilution technique; details: H.C. 20981, 20 h; outline: as §4
Enterococcus faecalis [17] = assay: Antimicrobial activity against multidrug-resistant Enterococcus faecalis H.C. 24708 isolate after 20 hrs by twofold serial dilution technique; details: H.C. 24708, 20 h; outline: as §4
Pseudomonas aeruginosa = assay: Antimicrobial activity against Pseudomonas aeruginosa UFPEDA 39 at 300 ug/disk after 24 hrs by disk diffusion method; details: UFPEDA 39, 24 h, read-out: IZ; outline: as §2
HEp-2 [18] = assay: Cytotoxicity against human Hep2 cells at 10 ug/mL after 72 hrs by MTT assay; details: HEp-2, 72 h, read-out: GI; outline: as §3
Enterococcus faecalis [19] = assay: Antimicrobial activity against multidrug-resistant Enterococcus faecalis H.C. 21944 isolate after 20 hrs by twofold serial dilution technique; details: H.C. 21944, 20 h; outline: as §4
[20] = system: Mycolicibacterium smegmatis; assay: Antimicrobial activity against Mycobacterium smegmatis UFPEDA 71 after 20 hrs by twofold serial dilution technique; details: UFPEDA 71, 20 h; outline: as §1
Micrococcus luteus [21] = assay: Antimicrobial activity against Micrococcus luteus UFPEDA 06 at 300 ug/disk after 24 hrs by disk diffusion method; details: UFPEDA 06, 24 h, read-out: IZ; outline: as §2
Enterococcus faecalis [22] = assay: Antimicrobial activity against Enterococcus faecalis UFPEDA 138 after 20 hrs by twofold serial dilution technique; details: UFPEDA 138, 20 h; outline: as §1
Serratia marcescens = assay: Antimicrobial activity against Serratia marcescens UFPEDA 398 at 300 ug/disk after 24 hrs by disk diffusion method; details: UFPEDA 398, 24 h, read-out: IZ; outline: as §2
Enterococcus faecalis [23] = assay: Antimicrobial activity against multidrug-resistant Enterococcus faecalis H.C. 21752 isolate after 20 hrs by twofold serial dilution technique; details: H.C. 21752, 20 h; outline: as §4
Staphylococcus aureus [24] = assay: Antimicrobial activity against multidrug-resistant Staphylococcus aureus H.C. 21036 isolate after 20 hrs by twofold serial dilution technique; details: H.C. 21036, 20 h; outline: as §4
Staphylococcus aureus [25] = assay: Antimicrobial activity against multidrug-resistant Staphylococcus aureus H.C. 20489 isolate after 20 hrs by twofold serial dilution technique; details: H.C. 20489, 20 h; outline: as §4
Enterococcus faecalis [26] = assay: Antimicrobial activity against Enterococcus faecalis UFPEDA 138 at 300 ug/disk after 24 hrs by disk diffusion method; details: UFPEDA 138, 24 h, read-out: IZ; outline: as §2
Candida albicans [27] = assay: Antimicrobial activity against Candida albicans UFPEDA 1007 at 300 ug/disk after 48 hrs by disk diffusion method; details: UFPEDA 1007, 48 h, read-out: IZ; outline: as §2
Bacillus subtilis [28] = assay: Antimicrobial activity against Bacillus subtilis UFPEDA 16 after 20 hrs by twofold serial dilution technique; details: UFPEDA 16, 20 h; outline: as §1
Enterococcus faecalis [29] = assay: Antimicrobial activity against multidrug-resistant Enterococcus faecalis H.C. 24962 isolate after 20 hrs by twofold serial dilution technique; details: H.C. 24962, 20 h; outline: as §4
Escherichia coli = assay: Antimicrobial activity against Escherichia coli UFPEDA 224 at 300 ug/disk after 24 hrs by disk diffusion method; details: UFPEDA 224, 24 h, read-out: IZ; outline: as §2
Staphylococcus aureus [30] = assay: Antimicrobial activity against multidrug-resistant Staphylococcus aureus H.C. 20905 isolate after 20 hrs by twofold serial dilution technique; details: H.C. 20905, 20 h; outline: as §4
HEp-2 [31] = assay: Cytotoxicity against human Hep2 cells at 1.25 ug/mL after 72 hrs by MTT assay; details: HEp-2, 72 h, read-out: GI; outline: as §3
Staphylococcus [32] = assay: Antimicrobial activity against coagulase-negative Staphylococcus H.A.M. 338 isolate after 20 hrs by twofold serial dilution technique; details: H.A.M. 338, 20 h; outline: as §1

SMILES | MIC (Candida albicans [1]) [µg/mL] | zone of inhibition at 300 µg/disc [2] [mm] | inhibition of growth at 5 µg/mL (NCI-H292 [3]) [%] | inhibition of growth at 2.5 µg/mL (HEp-2 [4]) [%] | MIC (Staphylococcus aureus [5]) [µg/mL] | inhibition of growth at 1.25 µg/mL (NCI-H292 [6]) [%] | inhibition of growth at 10 µg/mL (NCI-H292 [7]) [%] | MIC (Staphylococcus aureus [8]) [µg/mL] | inhibition of growth at 5 µg/mL (HEp-2 [9]) [%] | MIC (Micrococcus luteus [10]) [µg/mL] | MIC (Staphylococcus aureus [11]) [µg/mL] | inhibition of growth at 2.5 µg/mL (NCI-H292 [12]) [%] | MIC (Staphylococcus [13]) [µg/mL] | zone of inhibition at 300 µg/disc (Bacillus subtilis [14]) [mm] | zone of inhibition at 300 µg/disc (Staphylococcus aureus [15]) [mm] | MIC (Staphylococcus aureus [16]) [µg/mL] | MIC (Enterococcus faecalis [17]) [µg/mL] | zone of inhibition at 300 µg/disc (Pseudomonas aeruginosa) [mm] | inhibition of growth at 10 µg/mL (HEp-2 [18]) [%] | MIC (Enterococcus faecalis [19]) [µg/mL] | also measured
O=C1NC(=S)/C(=C/c2ccccc2Cl)S1 | 32 (≈ 125 µM) | 20 | 34.2 | -11.5 | 8 (≈ 31.3 µM) | 10.6 | 45 | 4 (≈ 15.6 µM) | 5.97 | 16 (≈ 62.6 µM) | 2 (≈ 7.82 µM) | 19.9 | 32 (≈ 125 µM) | 17 | 25 | 4 (≈ 15.6 µM) | 16 (≈ 62.6 µM) | < 7 | 21.1 | 32 (≈ 125 µM) | MIC [20]: 16 µg/mL (≈ 62.6 µM); zone of inhibition at 300 µg/disc (Micrococcus luteus [21]): 18 mm; MIC (Enterococcus faecalis [22]): 16 µg/mL (≈ 62.6 µM); zone of inhibition at 300 µg/disc (Serratia marcescens): < 7 mm; MIC (Enterococcus faecalis [23]): 16 µg/mL (≈ 62.6 µM); MIC (Staphylococcus aureus [24]): 2 µg/mL (≈ 7.82 µM); MIC (Staphylococcus aureus [25]): 2 µg/mL (≈ 7.82 µM); zone of inhibition at 300 µg/disc (Enterococcus faecalis [26]): 16 mm; zone of inhibition at 300 µg/disc (Candida albicans [27]): 12 mm; MIC (Bacillus subtilis [28]): 16 µg/mL (≈ 62.6 µM); MIC (Enterococcus faecalis [29]): 32 µg/mL (≈ 125 µM); zone of inhibition at 300 µg/disc (Escherichia coli): < 7 mm; MIC (Staphylococcus aureus [30]): 2 µg/mL (≈ 7.82 µM); inhibition of growth at 1.25 µg/mL (HEp-2 [31]): -11.3%; MIC (Staphylococcus [32]): 8 µg/mL (≈ 31.3 µM)
O=C1NC(=S)/C(=C/c2ccccc2Br)S1 | 32 (≈ 107 µM) | 21 | 22.9 | 10.3 | 16 (≈ 53.3 µM) | 13.3 | 36.9 | 4 (≈ 13.3 µM) | 16.2 | 16 (≈ 53.3 µM) | 4 (≈ 13.3 µM) | 16.2 | 2 (≈ 6.66 µM) | 19 | 25 | 4 (≈ 13.3 µM) | 16 (≈ 53.3 µM) | < 7 | 21.2 | 16 (≈ 53.3 µM) | MIC [20]: 32 µg/mL (≈ 107 µM); zone of inhibition at 300 µg/disc (Micrococcus luteus [21]): 18 mm; MIC (Enterococcus faecalis [22]): 32 µg/mL (≈ 107 µM); zone of inhibition at 300 µg/disc (Serratia marcescens): < 7 mm; MIC (Enterococcus faecalis [23]): 8 µg/mL (≈ 26.6 µM); MIC (Staphylococcus aureus [24]): 4 µg/mL (≈ 13.3 µM); MIC (Staphylococcus aureus [25]): 4 µg/mL (≈ 13.3 µM); zone of inhibition at 300 µg/disc (Enterococcus faecalis [26]): 19 mm; zone of inhibition at 300 µg/disc (Candida albicans [27]): 13 mm; MIC (Bacillus subtilis [28]): 8 µg/mL (≈ 26.6 µM); MIC (Enterococcus faecalis [29]): 16 µg/mL (≈ 53.3 µM); zone of inhibition at 300 µg/disc (Escherichia coli): < 7 mm; MIC (Staphylococcus aureus [30]): 4 µg/mL (≈ 13.3 µM); inhibition of growth at 1.25 µg/mL (HEp-2 [31]): 3.14%; MIC (Staphylococcus [32]): 16 µg/mL (≈ 53.3 µM)
O=C1NC(=S)/C(=C/c2cccc(Br)c2)S1 | 64 (≈ 213 µM) | 25 | 22 | -1.82 | 32 (≈ 107 µM) | 4.67 | 42.4 | 4 (≈ 13.3 µM) | -1.04 | 8 (≈ 26.6 µM) | 8 (≈ 26.6 µM) | 11.1 | 64 (≈ 213 µM) | 26 | 28 | 16 (≈ 53.3 µM) | 8 (≈ 26.6 µM) | < 7 | 23.6 | 16 (≈ 53.3 µM) | MIC [20]: 16 µg/mL (≈ 53.3 µM); zone of inhibition at 300 µg/disc (Micrococcus luteus [21]): 29 mm; MIC (Enterococcus faecalis [22]): 16 µg/mL (≈ 53.3 µM); zone of inhibition at 300 µg/disc (Serratia marcescens): < 7 mm; MIC (Enterococcus faecalis [23]): 8 µg/mL (≈ 26.6 µM); MIC (Staphylococcus aureus [24]): 16 µg/mL (≈ 53.3 µM); MIC (Staphylococcus aureus [25]): 8 µg/mL (≈ 26.6 µM); zone of inhibition at 300 µg/disc (Enterococcus faecalis [26]): 25 mm; zone of inhibition at 300 µg/disc (Candida albicans [27]): 14 mm; MIC (Bacillus subtilis [28]): 8 µg/mL (≈ 26.6 µM); MIC (Enterococcus faecalis [29]): 16 µg/mL (≈ 53.3 µM); zone of inhibition at 300 µg/disc (Escherichia coli): < 7 mm; MIC (Staphylococcus aureus [30]): 16 µg/mL (≈ 53.3 µM); inhibition of growth at 1.25 µg/mL (HEp-2 [31]): -5.3%; MIC (Staphylococcus [32]): 64 µg/mL (≈ 213 µM)
